Values joined by “and” are separate entries in the source; they are usually repeats but may differ in a detail not shown here. Equal entries are not always repeated. Active and inactive are the calls of the source. No cut-off for these calls is given here.

Test [1] can be described thus: Binding affinity to d(CGCGCG)2 DNA (unknown origin) assessed as association constant at 3.5 compound to DNA molar ratio by ITC analysis. Put shortly:
(§1)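 Isothermal titration calorimetry at 25.0 °C. Ligand at 1 mM, dissolved in the final ODN dialysate, was titrated into 10.0 µM duplex d(CGCGCG)2 or d(CGCm8GCG)2 in 5 mM Na cacodylate, 100 mM NaCl, pH 7.0. The first 2 µL injection was followed by 10 µL injections, and the first injection was discarded. Samples were degassed. Stoichiometry is ligand per duplex.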

Test [2] is described as follows: Dissociation rate to 5'-biotin-conjugated d(TTTTCGCGCG-TTTT-CGCGCG) DNA (unknown origin) measured for 150 seconds by SPR analysis. (In general: SPR reads the build-up and loss of mass on a sensor chip optically.)
A short description of test [3]: Binding affinity to d(CGCGCG)2 DNA (unknown origin) assessed as change in UV-melting temperature at 5 uM. The method in brief:
(§2)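 UV melting used 5 µM B- or Z-DNA in 5 mM Na cacodylate, 100 mM NaCl, pH 7.0, with or without 5 µM ligand. Temperature was ramped at 1 °C/min between 10 and 60 °C.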

The nature of test [4]: Binding affinity to d(CGCm8GCG)2 DNA (unknown origin) assessed as change in UV-melting temperature at 5 uM. The method in brief:
as §2

Test [5] in a line: Binding affinity to d(CGCm8GCG)2 DNA (unknown origin) assessed as association constant at 4.1 compound to DNA molar ratio by ITC analysis. Put shortly:
as §1
For orientation: ITC needs no label: the signal is the heat of the interaction.

Test [6] can be described thus: Dissociation rate to 5'-biotin-conjugated d(TTTTCGCm8GCG-TTTT-CGCm8GCG) DNA (unknown origin) measured for 150 seconds by SPR analysis.
The nature of test [7]: Binding affinity to d(CGCGCG)2 DNA (unknown origin) assessed as association constant at 4.0 compound to DNA molar ratio by ITC analysis. The method in brief:
as §1

Test [8] in a line: Binding affinity to d(CGCGCG)2 DNA (unknown origin) assessed as association constant at 2.0 compound to DNA molar ratio by ITC analysis. The method in brief:
as §1

A short description of test [9]: Binding affinity to d(CGCm8GCG)2 DNA (unknown origin) assessed as association constant at 1.8 compound to DNA molar ratio by ITC analysis. Put shortly: as §1
Test [10] is described as follows: Selectivity ratio of Ka for 5'-biotin-conjugated d(TTTTCGCm8GCG-TTTT-CGCm8GCG) DNA (unknown origin) to Ka for 5'-biotin-conjugated d(TTTTCGCGCG-TTTT-CGCGCG) DNA (unknown origin).
Test [11] in a line: Selectivity ratio of Ka for d(CGCm8GCG)2 DNA (unknown origin) to Ka for d(CGCGCG)2 DNA (unknown origin). The method in brief:
as §1

Test [12] in a line: Binding affinity to d(CGCGCG)2 DNA (unknown origin) assessed as association constant at 2:1 DNA to compound ratio by ITC analysis. Put shortly:
as §1

Test [13] can be described thus: Induction of d(CGCGCG)2 DNA (unknown origin) to d(CGCm8GCG)2 DNA transition up to 160 uM by CD spectra analysis in presence of low concentration of NaCl. The method in brief:
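CD at 20 °C in a 2 mm cell. 20 µM d(CGCGCG)2 in 5 mM Na cacodylate, 100 mM NaCl, pH 7.0, was titrated with ligand stock from 0 to 160 µM. Spectra were blank-corrected and averaged over four scans.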

Test [14] in a line: Selectivity ratio of Ka for d(CGCGCG)2 DNA (unknown origin) to Ka for d(CGCm8GCG)2 DNA (unknown origin). Put shortly:
as §1

Test [15] can be described thus: Selectivity ratio of Ka for 5'-biotin-conjugated d(TTTTCGCGCG-TTTT-CGCGCG) DNA (unknown origin) to Ka for 5'-biotin-conjugated d(TTTTCGCm8GCG-TTTT-CGCm8GCG) DNA (unknown origin).
Test [16] can be described thus: Binding affinity to d(CGCm8GCG)2 DNA (unknown origin) assessed as association constant at 1.7 compound to DNA molar ratio by ITC analysis. Put shortly:
as §1

As usually defined, the ΔTm is the shift of the melting midpoint relative to a reference. Turning to `NCCCNCCCCNCCCN1C(=O)C(c2ccc3ccccc3c2)=C(c2ccc3ccccc3c2)C1=O`, the results for the Ka in [1] and in test [5] were 0.62 ×10⁷ /M and 0.31 ×10⁷ /M, respectively. Moreover, the results for the koff in [2] and in test [6] were 7.49 ×10⁻³ /s and 6.66 ×10⁻³ /s, respectively. For the same molecule, the ΔTm was determined as 16 °C in [3] and 18 °C in test [4].
With `Cc1cccc2ccc3c4c(c5ccc6cccc(C)c6c5c3c12)C(=O)N(CCCNCCCCNCCCN)C4=O`, the Ka in test [7] was 0.083 ×10⁷ /M; in [8] it was 36.7 ×10⁷ /M; in test [9], 0.17 ×10⁷ /M; in test [12] it was 3.7 ×10⁸ /M; in [16], 0.67 ×10⁷ /M. Moreover, the koff in test [2] is 3.7 ×10⁻³ /s and 8.59 ×10⁻³ /s; in test [6], 5.48 ×10⁻³ /s and 6.68 ×10⁻³ /s. The Selectivity ratio in test [10] is 2; in test [11], 2; in [14], 50; in test [15], 7. Further, the outcome in test [13] was Active. Moreover, the ΔTm in test [4] was 7.5 °C and 3.3 °C.

(Values after ChEMBL document CHEMBL2424623, “Enantioselective binding of chiral 1,14-dimethyl[5]helicene-spermine ligands with B- and Z-DNA” (Bioorg Med Chem, 2013).)
